Results pooled from the literature.
Each line is one published result; the experiments were not run side by side.
mraY: mraY (Staphylococcus aureus, UniProt Q2FZ93)
AURKC: Aurora kinase C (AURKC, Homo sapiens, UniProt Q9UQB9)

target	test	system	conditions	endpoint	result	SMILES
mraY	cell-free assay, inhibitor		250 µM	inhibition	> 80%	CCCCCCC#Cc1cncc(-c2nnc(SCc3cc([N+](=O)[O-])cc([N+](=O)[O-])c3)n2CCOC2OC(CN)C(O)C2O)c1 (stereo not drawn)
Rho-associated protein kinase 1 (ROCK1, Homo sapiens, UniProt Q13464)	enzyme activity, inhibitor		15 nM	remaining activity	31.3%	Cc1cc(-c2ccnc3[nH]cc(F)c23)cc(F)c1[C@@]1(O)[C@H](C)CN(C2CCS(=O)(=O)CC2)C[C@@H]1C
mraY	cell-free assay, inhibitor		250 µM	inhibition	71%	CCCCCCC#Cc1cncc(-c2nnc(SCc3ccc([N+](=O)[O-])o3)n2CCCN)c1
B1 bradykinin receptor (BDKRB1, Homo sapiens, UniProt P46663)	ligand displacement, radioligand		10 µM	inhibition	0%	CCN1/C(=C/C(C)=O)Sc2ccc(F)cc21
Mitogen-activated protein kinase kinase kinase 8 (MAP3K8, Homo sapiens, UniProt P41279)	binding		1 µM	remaining binding	104%	COc1ccc2oc(-c3ccc4nc(N)oc4c3)c/c(=N\c3ccccc3NC(=O)CCN)c2c1
mraY	cell-free assay, inhibitor		250 µM	inhibition	82%	CCCCCCC#Cc1cncc(-c2nnc(SCc3ccc([N+](=O)[O-])cc3)n2CCCN)c1
Serine/threonine-protein kinase SIK1 (SIK1, Homo sapiens, UniProt P57059)	binding, competition with immobilised ligand		0.5 µM	remaining binding	79%	CCCCC(=O)Nc1ccc(-c2ccc3ncn(CCC)c(=O)c3c2)cn1
BMP-2-inducible protein kinase (BMP2K, Homo sapiens, UniProt Q9NSY1)	binding, competition with immobilised ligand		1 µM	remaining binding	74%	C[C@]1(O)CCCN(c2nc(Nc3ccc(S(=O)(=O)N[C@H]4CC[C@H](CN5CCN(c6ccc(C7CCC(=O)NC7=O)cc6F)CC5)CC4)cc3F)ncc2C(F)(F)F)C1 (stereo partly drawn)
mraY	cell-free assay, inhibitor		250 µM	inhibition	> 80%	CCCCCCC#Cc1cncc(-c2nnc(SCc3cc([N+](=O)[O-])cc([N+](=O)[O-])c3)n2C2CCNCC2)c1
AURKC	binding, competition with immobilised ligand		1 µM	remaining binding	50%	Cc1cc(S(=O)(=O)N[C@H]2CC[C@H](CN3CCN(c4ccc(C5CCC(=O)NC5=O)cc4F)CC3)CC2)ccc1Nc1ncc(C(F)(F)F)c(N2CCC[C@](C)(O)C2)n1 (stereo partly drawn)
Receptor-type tyrosine-protein kinase FLT3 (FLT3, Homo sapiens, UniProt P36888, ITD)	enzyme activity, inhibitor, radiometric		0.5 µM	remaining activity	13%	Cc1n[nH]c2ccc3nc(-c4ccc(C(=O)NCCN(C)C)cc4F)c4c(c3c12)CCCC4
Gastrin/cholecystokinin type B receptor (CCKBR, Homo sapiens, UniProt P32239)	β-arrestin recruitment, agonist	HTLA		Emax	38.1%	CSCC[C@H](NC(C)=O)C(=O)N[C@@H](CC(=O)O)C(=O)N[C@@H](Cc1ccccc1)C(N)=O
AURKC	binding, competition with immobilised ligand		1 µM	remaining binding	99%	C[C@]1(O)CCCN(c2nc(Nc3ccc(S(=O)(=O)N[C@H]4CC[C@H](CN5CCN(c6ccc(C7CCC(=O)NC7=O)cc6F)CC5)CC4)cc3Cl)ncc2C(F)(F)F)C1 (stereo partly drawn)
Activin receptor type-2B (ACVR2B, Homo sapiens, UniProt Q13705)	binding		0.1 µM	remaining binding	63%	C1=C/COCc2cc(ccc2OCCN2CCCC2)Nc2nccc(n2)-c2cccc(c2)COC/1
Melatonin receptor type 1A (MTNR1A, Homo sapiens, UniProt P48039)	ligand displacement, radioligand		10 µM	inhibition	< 50%	NC/C(=C\F)COc1cccc(Cn2c(=S)[nH]c(=O)c3[nH]cnc32)c1
